The text below walks through data of ChEMBL document CHEMBL1153109, “New potent 5-nitroindazole derivatives as inhibitors of Trypanosoma cruzi growth: synthesis, biological evaluation, and mechanism of action studies” (Bioorg Med Chem, 2009).

A word on the IC50: it is the concentration needed to halve the response being measured.

Data set [1] deals with Radical scavenging activity. Put plainly: Antioxidant activity assessed as DPPH radical scavenging activity. The class given is functional. Details: concentration or dose not given beside the values. A digest of the protocol:
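Scavenging of DPPH radical measured by ESR. Reaction mixtures contain 1.0 mM dpph and 1.0 mM 5-NI, both prepared in acetonitrile. The control contains no 5-NI. Signal recorded 1 min after the start of the reaction at microwave frequency 9.72 GHz and power 20 mW.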

In the next data set the test system is Caco-2. Briefly: Cytotoxicity against human Caco-2 cells at 25 uM by MTT assay. Format: cell-based. The note with it: caco-2, 25 µM. A digest of the protocol:
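Caco-2 cells kept in DMEM-F12 with 10% FBS, penicillin and streptomycin at 37 °C, 5% CO₂. Cells plated at 5 × 10⁴ cells/mL, then exposed to compound in PBS for 2 h. After washing, cells incubated with 0.5 mg/mL MTT for 120 min at 37 °C. Formazan dissolved in DMSO for 10 min at 37 °C and read at 540 nm.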

In data set [2] the test system is Trypanosoma cruzi. Briefly: Antitrypanosomal activity against Trypanosoma cruzi CL Brener epimastigotes after 5 days. Format: functional, organism-based. Conditions: 120 h. A digest of the protocol: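 CL Brener epimastigotes grown at 28 °C in BHI–Tryptose with 5% FBS. Stationary-phase (10-day) cells inoculated at 1 × 10⁶ cells/mL into medium with drug from a DMSO stock (final DMSO ≤0.4%); control contains 0.4% DMSO. Growth followed by A600. Inhibition at day 5 is computed from the day 0 and day 5 absorbances relative to control. IC50 is the concentration reducing the absorbance ratio to 50%.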

Data set [3] concerns Trypanosoma cruzi. Briefly: Inhibition of parasitic respiration in Trypanosoma cruzi tulahuen epimastigotes assessed as oxygen uptake at 0.42 mM relative to control. The class given is functional.
The subject of data set [4] is Trypanosoma cruzi. Briefly: Inhibition of parasitic respiration in Trypanosoma cruzi tulahuen epimastigotes assessed as oxygen uptake at 0.208 mM relative to control. Format: functional.
In data set [5] the test system is Trypanosoma cruzi. Briefly: Inhibition of parasitic respiration in Trypanosoma cruzi tulahuen epimastigotes assessed as oxygen uptake at 0.104 mM relative to control. Format: functional.
In data set [6] the test system is Trypanosoma cruzi. Put plainly: Inhibition of parasitic respiration in Trypanosoma cruzi tulahuen epimastigotes assessed as oxygen uptake at 2 mM relative to control. Format: functional.
For data set [7], the system named is Trypanosoma cruzi. Put plainly: Inhibition of parasitic respiration in Trypanosoma cruzi tulahuen epimastigotes assessed as oxygen uptake at 0.83 mM relative to control. Format: functional.

Turning to `COc1nn(CCCN2CCCCC2)c2ccc([N+](=O)[O-])cc12`, the Activity in data set [1] was below 30%. The Cytotoxicity in the data set with Caco-2 was found to be 0%. Also, in the data set with Trypanosoma cruzi [2], the IC50 is above 25 µM.

For `O=[N+]([O-])c1ccc2c(c1)c(OCc1ccccc1)nn2CCCCCN1CCCC1`, the Activity in data set [1] was below 30%. This molecule had a Cytotoxicity with Caco-2 of 25%. For the same molecule, inhibition with Trypanosoma cruzi [2] was half-maximal at 7.5 µM (IC50).

With `CCN(CC)CCn1nc(OCc2ccccc2)c2cc([N+](=O)[O-])ccc21`, in data set [1], the Activity is below 30%. This molecule also had a Cytotoxicity in the data set on Caco-2 of 30%. Moreover, the IC50 with Trypanosoma cruzi [2] amounted to 11.3 µM.

On to `COc1nn(CCN2CCCCC2)c2ccc([N+](=O)[O-])cc12`, for which, in data set [1], the Activity was below 30%. The same molecule yielded a Cytotoxicity in the data set on Caco-2 of 10%. In addition, the IC50 in the data set with Trypanosoma cruzi [2] is above 25 µM.

For the molecule `CN(C)CCn1nc(OCc2ccccc2)c2cc([N+](=O)[O-])ccc21`, the Activity in data set [1] was below 30%. The Oxygen uptake at 420 µM with Trypanosoma cruzi [3] stood at 51%. For the same molecule, the Cytotoxicity in the data set with Caco-2 amounted to 12%. Moreover, the Oxygen uptake at 208 µM in the data set with Trypanosoma cruzi [4] came to 64%. The same molecule had an IC50 in the data set on Trypanosoma cruzi [2] of 25 µM.

`COc1nn(CCN(C(C)C)C(C)C)c2ccc([N+](=O)[O-])cc12`: the Activity in data set [1] was below 30%. This molecule yielded a Cytotoxicity with Caco-2 of 15%. In the data set on Trypanosoma cruzi [2], the IC50 is above 25 µM.

`CN(C)CCCCCCn1nc(OCc2ccccc2)c2cc([N+](=O)[O-])ccc21`: the Activity in data set [1] was above 40%. Besides, the Oxygen uptake at 420 µM with Trypanosoma cruzi [3] is 52%. Besides, in the data set with Caco-2, the Cytotoxicity is listed as 40%. For the same molecule, in the data set with Trypanosoma cruzi [4], the Oxygen uptake at 208 µM turned out to be 59%. In the data set with Trypanosoma cruzi [2], this molecule yielded an IC50 of 9.4 µM. The Oxygen uptake at 104 µM in the data set with Trypanosoma cruzi [5] is 100%.

As for `O=[N+]([O-])c1ccc2c(c1)c(OCc1ccccc1)nn2CCCCCBr`, the Activity in data set [1] is below 30%. The Oxygen uptake at 420 µM with Trypanosoma cruzi [3] was 100%. Also, the Oxygen uptake at 2000 µM in the data set with Trypanosoma cruzi [6] is 38%. This molecule registered an IC50 in the data set on Trypanosoma cruzi [2] of 20.7 µM. Further, the Oxygen uptake at 830 µM in the data set with Trypanosoma cruzi [7] was determined as 100%.

Consider `CC(C)N(CCn1nc(OCc2ccccc2)c2cc([N+](=O)[O-])ccc21)C(C)C`, for which the Activity in data set [1] is below 30%. For the same molecule, the Cytotoxicity in the data set with Caco-2 is given as 0%. Besides, the IC50 in the data set with Trypanosoma cruzi [2] turned out to be 9.2 µM.

For the molecule `O=[N+]([O-])c1ccc2c(c1)c(OCc1ccccc1)nn2CCN1CCCCC1`, in data set [1], the Activity is below 30%. Further, the Cytotoxicity in the data set with Caco-2 was found to be 27%. This molecule also yielded a half-inhibitory concentration (IC50) with Trypanosoma cruzi [2] of 8.4 µM.

As for `O=[N+]([O-])c1ccc2c(c1)c(OCc1ccccc1)nn2CCCCCN1CCc2ccccc2C1`, the Activity in data set [1] was below 30%. The molecule also displayed a Cytotoxicity with Caco-2 of 15%. In addition, in the data set on Trypanosoma cruzi [2], the IC50 worked out at 12.9 µM.

In the case of `COc1nn(CCCN(C)C)c2ccc([N+](=O)[O-])cc12`, in data set [1], the Activity is below 30%. In the data set on Caco-2, this molecule yielded a Cytotoxicity of 29%. For the same molecule, in the data set with Trypanosoma cruzi [2], the IC50 was above 25 µM.

For `COc1nn(CCN2CCOCC2)c2ccc([N+](=O)[O-])cc12`, the Activity in data set [1] was below 30%. In the data set on Caco-2, this molecule came in with a Cytotoxicity of 0%. In the data set on Trypanosoma cruzi [2], the IC50 is above 25 µM.

As for `CCN(CC)CCn1nc(OC)c2cc([N+](=O)[O-])ccc21`, the Activity in data set [1] was below 30%. Also, the Cytotoxicity in the data set on Caco-2 is reported as 0%. Further, the IC50 in the data set with Trypanosoma cruzi [2] was above 25 µM.

`O=[N+]([O-])c1ccc2c(c1)c(OCc1ccccc1)nn2CCN1CCOCC1`: the Activity in data set [1] was below 30%. This molecule also came in with a Cytotoxicity in the data set on Caco-2 of 0%. Further, the IC50 with Trypanosoma cruzi [2] is above 25 µM.

As to `O=[N+]([O-])c1ccc2c(c1)c(OCc1ccccc1)nn2CCCCCCN1CCCCC1`, the Activity in data set [1] was below 30%. Moreover, in the data set with Caco-2, the Cytotoxicity is recorded as 33%. Moreover, half-maximal inhibition with Trypanosoma cruzi [2] (IC50) was put at 7.4 µM.

In the case of `COc1nn(CCCBr)c2ccc([N+](=O)[O-])cc12`, the Activity in data set [1] was below 30%. This molecule also came in with an IC50 in the data set on Trypanosoma cruzi [2] of 67.8 µM.

Turning to `COc1nn(CCN(C)C)c2ccc([N+](=O)[O-])cc12`, in data set [1], the Activity is below 30%. The molecule also displayed a Cytotoxicity in the data set with Caco-2 of 15%. For the same molecule, in the data set with Trypanosoma cruzi [2], the IC50 was above 25 µM.

`O=[N+]([O-])c1ccc2c(c1)c(OCc1ccccc1)nn2CCCCCN1CCCCCC1`: the Activity in data set [1] was above 40%. In addition, in the data set on Caco-2, the Cytotoxicity amounted to 25%. Besides, in the data set on Trypanosoma cruzi [2], the IC50 worked out at 10.5 µM.

Turning to `O=[N+]([O-])c1ccc2c(c1)c(OCc1ccccc1)nn2CCCCCCBr`, in data set [1], the Activity was below 30%. In the data set with Trypanosoma cruzi [3], the Oxygen uptake at 420 µM came out at 100%. Further, the Oxygen uptake at 2000 µM in the data set with Trypanosoma cruzi [6] came to 100%. For the same molecule, the IC50 in the data set on Trypanosoma cruzi [2] amounted to 19.3 µM. For the same molecule, the Oxygen uptake at 830 µM in the data set with Trypanosoma cruzi [7] was 100%.
